Screens from PubChem BioAssay.
NR2E3 ag-1 – activates human photoreceptor nuclear receptor NR2E3; Q9Y5X4; GST-NR2E3/biotin-RetCOR TR-FRET, 1536-well; inhibition of corepressor binding, % at 4.78 µM; 320,000 compounds, 0.12% hits;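 active means percent inhibition above the cutoff of mean plus 3 SD of all tested compounds, set per screening campaign, cut at about 20% in these data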;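 further: 0% = DMSO wells and 100% = biotin wells as full block of FRET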
Target sequence (Q9Y5X4 whole entry, looked up): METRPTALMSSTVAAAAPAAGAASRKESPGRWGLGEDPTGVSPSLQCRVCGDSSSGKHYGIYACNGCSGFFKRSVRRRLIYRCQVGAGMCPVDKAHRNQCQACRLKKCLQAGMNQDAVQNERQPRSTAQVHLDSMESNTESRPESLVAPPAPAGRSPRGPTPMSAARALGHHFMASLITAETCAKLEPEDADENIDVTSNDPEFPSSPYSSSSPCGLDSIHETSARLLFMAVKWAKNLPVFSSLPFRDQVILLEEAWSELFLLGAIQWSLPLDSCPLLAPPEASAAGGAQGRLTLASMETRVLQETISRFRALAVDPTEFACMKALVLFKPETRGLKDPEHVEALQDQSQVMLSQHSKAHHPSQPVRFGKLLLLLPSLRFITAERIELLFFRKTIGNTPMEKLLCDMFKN
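system = GST-tagged NR2E3 plus biotinylated RetCOR corepressor | input = 1.35 nM GST-NR2E3 | also added = 7 nM biotin-RetCOR | schedule = 5 h incubation at 4 °C | measured by = TR-FRET with europium anti-GST and streptavidin-D2, 340 nm excitation | read-out = percent loss of FRET ratio relative to control wells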
HIV Env fusion – blocks HIV Env-driven cell-cell fusion; inhibition, % at 12.3 µM; 360,000 compounds, 1.1% hits; HeLa-JRFL Env/CEM21 cell fusion, luciferase;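 active means mean replicate inhibition score of at least 50 and every replicate individually at or above 50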;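 further: 0% = plate neutral controls and 100% = maraviroc near 300 nM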
NR2E3 ag-2 – activates human NR2E3 receptor | CHO-S Gal4-NCOR/VP16-NR2E3 two-hybrid, luciferase | 360,000 compounds, 0.35% hits | inhibition of corepressor binding, % at 3.98 µM | AID 602229 | Q9Y5X4;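 active means inhibition above the mean of all tested compounds plus 3 SD, cut at about 70% in these data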;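 further: 0% = DMSO with NR2E3 transfected cells and 100% = cells lacking NR2E3 construct; higher means lower luciferase signal from less NR2E3 corepressor binding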
V-ATPase pH – alters yeast V-ATPase proton transport; S. cerevisiae, pHLuorin cytosolic pH fluorescence; response, % at 10 µM; 350,000 compounds, 0.37% hits; AID 504577; in the data active means response mostly above about 7.3%, no sharp cut-off; inactive means mostly below about 5.4%; further: actives read high
GAA850 FXN act – increases GAA850 frataxin promoter reporter activity; 360,000 compounds, 0.56% hits; AID 540364; HEK293 lucGAA850 FXN promoter luciferase reporter, 24 h; percent of 10 µM SAHA response; activation, % at 6 µM;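 active means activation above the average of all compounds screened plus 3 SD, cutoff fixed separately per campaign, cut at about 7.5% in these data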;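 further: 0% = DMSO wells and 100% = 10 µM SAHA wells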
GalR3 antagonist – human GalR3 antagonism | O60755 | 360,000 compounds, 0.44% hits | HEK293 GalR3-CNG cAMP membrane potential fluorescence; galR3 body fused to GalR1 C-terminus | AID 651719 | inhibition, % at 3 µM;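 active means inhibition above the screen-wide average plus 3 SD, cut at about 13% in these data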;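 further: forskolin and galanin both at EC90 stimulate the cells; cAMP rise reported by CNG channel membrane potential dye signal; 0% = forskolin plus galanin with DMSO and 100% = forskolin alone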
V-ATPase pH SP – regulators of yeast V-ATPase proton transport; 980 compounds, 2% hits; S. cerevisiae pHLuorin cytosolic pH; response, % at 10 µM; shares compounds with V-ATPase pH; in the data active means response above about 24%;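 further: plate controls were vehicle wells for no effect and positive control wells for full effect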
The depositor's hits bear a star; i = inactive; ? = inconclusive; · = no result given; [ ] = another dose, or the depositor's remark. Most compounds without a hit are left out; they make up all but 2.2% or so of the library.

SMILES	NR2E3 ag-1	HIV Env fusion	NR2E3 ag-2	V-ATPase pH	GAA850 FXN act	GalR3 antagonist	V-ATPase pH SP
COc1cc(/C=N/NC(=O)CN2CCCCC2)ccc1OCc1ccccc1	0.0	-16.5	-54.4	9.6*	3.7	-3.4	-2.4
Cc1noc(C)c1C(=O)NC(C)C12CC3CC(CC(C3)C1)C2 (stereo not drawn)	-0.6	20.6	-22.0	-3.9	1.4	-4.8	·
C[C@H]1CN([C@@H](C)CO)C(=O)Cc2cc(NS(=O)(=O)c3cccs3)ccc2O[C@@H]1CN(C)Cc1ccc(C(F)(F)F)cc1	·	4.9[16.7 µM]	·	·	·	·	·
Cc1nn2c(-c3ccccc3)nnc2c2ccccc12	1.1	i	-33.4	-0.6	5.5	-5.8	·
CSc1ccc(/C=C(/Sc2nnc(-c3ccccc3)o2)C(=O)O)cc1	-0.6	-25.7	3.2	0.2	-0.7	-2.3	-33.9
Cc1ccc(Nc2nc3ccccc3c(=O)[nH]2)cc1C	5.0	-37.7	0.3	11.2*	1.2	-2.4	-0.7
COc1cc2c(cc1OC)CN(C(=O)c1sccc1C)CC2	2.2	-18.6	-22.4	-2.0	0.2	-5.5	·
O=C(CCl)N1CCN(C(=O)C2COc3ccccc3O2)CC1 (stereo not drawn)	·	-127.9	-23.3	14.1*	-9.2	-3.7	1.5
CCNC(=O)/C(C#N)=C/c1c(N2CCN(c3ccc(OC)cc3)CC2)nc2c(C)cccn2c1=O	3.7	21.5	-25.5	14.1*	1.9	-1.2	1.0
c1ccc(Nc2nc3ccccc3n3nnnc23)cc1	-4.2	-76.6	-58.7	-1.5	6.0	·	·
Cc1cccc(C(=O)Nc2ccnc(-c3ccncc3)n2)c1	5.8	17.4	-33.1	8.5*	0.8	-4.3	0.4
Clc1ccccc1OCCCOc1cccc2cccnc12	1.6	-36.1	-56.5	11.8*	5.8	-3.0	19.6
Cc1ccc(NC(=O)CS(=O)Cc2nc(-c3ccc(C)cc3)oc2C)cc1 (stereo not drawn)	3.2	5.5	7.3	10.6*	1.8	·	3.4
CC(C)C[C@H](NC(=O)OC(C)(C)C)C(=O)N[C@@H](CO)[C@H](O)[C@@H]1C[C@@H]1C(=O)NC1CCCCC1	2.4	-96.9	9.2	25.8*	-1.0	-3.3	1.6
FC(F)(F)c1cc(C(F)(F)F)n2nc(-c3sccc3-n3cccc3)cc2n1	-2.2	-199.8	3.0	11.9*	-0.6	3.1	-1.5
Cc1ccc(NC2OC(C(O)CO)C(O)C2O)cc1[N+](=O)[O-] (stereo not drawn)	-0.8	·	9.4	35.9*	1.4	-0.7	-4.0
COCC#Cc1cnc2c(c1)C(=O)N([C@H](C)CO)C[C@H](C)[C@H](CN(C)C(=O)c1cnccn1)O2	·	3.2[16.7 µM]	·	·	·	·	·
Cc1nc2ccccc2c(=O)n1NC(=O)Cc1ccc(Br)cc1	2.9	-6.5	-0.5	4.7	-3.3	-4.7	·
C[C@H](CO)N1C[C@H](C)[C@@H](CN(C)S(=O)(=O)c2ccc(Cl)cc2)Oc2ccc(NC(=O)C3CCCCC3)cc2C1=O	·	-31.7[16.7 µM]	·	·	·	·	·
CC(=O)N/C(=C\c1ccccc1)C(=O)N1CCOCC1	-2.9	-65.8	0.5	10.4*	1.4	-1.9	1.7
O=C1C=C(c2ccc(C(=O)O)cc2)C[C@@H](c2ccc(F)cc2)C1	·	-34.6	-107.2	9.7*	3.1	-2.2	-1.0
CCOC(=O)C(=O)N=Nc1c(O)n(C)c2ccccc12	0.8	12.7	-15.8	-1.8	-1.1	-3.2	·
O=C1c2cccc3c([N+](=O)[O-])ccc(c23)C(=O)N1CCc1ccccn1	-1.8	-26.8	-15.5	-34.3	0.9	-4.6	·
COc1cc(CNn2cn[nH]c2=S)ccc1OCC(=O)NC(C)(C)C	3.8	11.3	13.2	8.9*	0.0	-6.9	-2.6
Cc1cc(C)cc(OCCCn2ccnc2)c1	1.6	3.2	-3.7	9.0*	0.2	-8.8	-2.6
COc1ccc([C@H]2C[C@@H](O)[C@H](n3cc(-c4ccc(F)cc4)nn3)CN2C(=O)C2CCCCC2)cc1	·	-26.7	-8.3	7.0*	-0.6	-5.0	1.0
COC(=O)c1cc2sccc2n1Cc1nc(-c2ccc(OC)cc2)oc1C	-1.8	?	-11.0	-0.7	-0.1	-4.3	·
O=[N+]([O-])c1ccccc1OCc1nc(-c2cccs2)no1	-1.0	-160.2	-200.3	2.9	4.9	-5.7	·
Cc1noc(C)c1S(=O)(=O)N(C)C[C@H]1OCCCC[C@@H](C)Oc2ccc(NC(=O)Nc3ccc(C(F)(F)F)cc3)cc2C(=O)N([C@@H](C)CO)C[C@H]1C	·	44.1[16.7 µM]	·	·	·	·	·
